Data from ChEMBL document CHEMBL4406822, “Neuroactive Steroid N-Methyl-d-aspartate Receptor Positive Allosteric Modulators: Synthesis, SAR, and Pharmacological Activity” (J Med Chem, 2019).

How the values were obtained:
[1] = target: T1, Glutamate NMDA receptor; GRIN1/GRIN2B (Homo sapiens, UniProt Q05586+Q13224); experiment: Positive allosteric modulation of recombinant human GluN1/GluN2B receptor stably expressed in HEK293 cells assessed as increase in glycine/L-glutamate-induced channel current at -70 mV holding potential by IonWork […] method; format: cell-based
In short: (§1)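 Stable HEK293 lines expressing GluN1/GluN2A or GluN1/GluN2B, measured by automated whole-cell patch clamp (Ionworks Barracuda). Cells were held at -70 mV and stepped to -45 mV during agonist application (EC20 L-glutamate plus 50 µM glycine). The test article was first pre-applied alone for 5 min, then co-applied with agonist to record potentiation. Concentration-response percent potentiation gave EC50 and Emax.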

[2] = target: T2, Glutamate NMDA receptor; GRIN1/GRIN2A (Homo sapiens, UniProt Q05586+Q12879); experiment: Positive allosteric modulation of recombinant human GluN1/GluN2A receptor stably expressed in HEK293 cells assessed as increase in glycine/L-glutamate-induced channel current at -70 mV holding potential by IonWork […] method; format: cell-based; in short: as §1
[3] = target: T1, Glutamate NMDA receptor; GRIN1/GRIN2B; experiment: Positive allosteric modulation of recombinant human GluN1/GluN2B receptor stably expressed in HEK293 cells assessed as increase in glycine/L-glutamate-induced channel current at -70 mV holding potential by IonWork whole cell patch clamp method relative to control
[4] = Stability in rat liver microsomes; format: ADME, Microsome; details: read-out: Stability
[5] = Stability in human liver microsomes; format: ADME, Microsome; details: read-out: Stability
[6] = target: T2, Glutamate NMDA receptor; GRIN1/GRIN2A; experiment: Positive allosteric modulation of recombinant human GluN1/GluN2A receptor stably expressed in HEK293 cells assessed as increase in glycine/L-glutamate-induced channel current at -70 mV holding potential by IonWork […] method relative to control; format: cell-based; in short: as §1
[7] = Half life in rat; format: ADME; details: in vivo
[8] = Volume of distribution at steady state in rat; format: ADME; details: in vivo, read-out: Vdss
[9] = Ratio of drug level in Sprague-Dawley rat brain to plasma at 10 mg/kg, ip measured after 1 hr; format: ADME, organism-based; details: brain and plasma, read-out: BPR
[10] = Clearance in iv dosed rat; format: ADME, organism-based; details: in vivo
[11] = Oral bioavailability in rat; format: ADME, organism-based; details: in vivo
[12] = Ratio of drug level in Sprague-Dawley rat brain to plasma at 2.5 mg/kg, iv measured after 1 hr; format: ADME, organism-based; details: brain and plasma, read-out: BPR

Structure (SMILES) | EC50 [1] | EC50 [2] | Emax [3] | microsomal CLint [4] | microsomal CLint [5] | Emax [6] | half-life [7] | Vd [8] | Kp at 1 h [9] | clearance [10] | bioavailability [11] | Kp at 1 h [12]
C[C@H](CCC(C)(C)O)[C@H]1CC[C@H]2[C@@H]3CC=C4C[C@](C)(O)CC[C@]4(C)[C@H]3CC[C@]12C | 3900 nM | > 10000 nM | 160% | – | – | – | – | – | – | – | – | –
CC[C@@H](O)CC[C@@H](C)[C@H]1CC[C@H]2[C@@H]3CC=C4C[C@@](C)(O)CC[C@]4(C)[C@H]3CC[C@]12C | 30 nM | 420 nM | 130% | 25 µL/min/mg | < 10 µL/min/mg | 220% | – | – | – | – | – | –
COC(C)(C)CC[C@@H](C)[C@H]1CC[C@H]2[C@@H]3CC=C4C[C@@](C)(O)CC[C@]4(C)[C@H]3CC[C@]12C | > 10000 nM | > 10000 nM | – | – | – | – | – | – | – | – | – | –
C[C@H](CCCO)[C@H]1CC[C@H]2[C@@H]3CC=C4C[C@@H](O)CC[C@]4(C)[C@H]3CC[C@]12C | > 10000 nM | 3000 nM | – | 25 µL/min/mg | 13 µL/min/mg | 290% | – | – | – | – | – | –
C[C@H](CC[C@@H](O)C1CC1)[C@H]1CC[C@H]2[C@@H]3CC=C4C[C@@](C)(O)CC[C@]4(C)[C@H]3CC[C@]12C | 190 nM | 77 nM | 280% | 20 µL/min/mg | 10 µL/min/mg | 220% | 1.8 h | 4.4 L/kg | 3.2 | 68.3 mL/min/kg | – | –
C[C@H](O)CC[C@@H](C)[C@H]1CC[C@H]2[C@@H]3CC=C4C[C@@](C)(O)CC[C@]4(C)[C@H]3CC[C@]12C | 3000 nM | > 10000 nM | 50% | 56 µL/min/mg | < 10 µL/min/mg | – | – | – | – | – | – | –
C[C@H](CC[C@H](O)C1CCC1)[C@H]1CC[C@H]2[C@@H]3CC=C4C[C@@](C)(O)CC[C@]4(C)[C@H]3CC[C@]12C | 120 nM | 120 nM | 530% | 31 µL/min/mg | < 10 µL/min/mg | 300% | – | – | – | – | – | –
C[C@H](CCCC(C)(C)O)[C@H]1CC[C@H]2[C@@H]3CC=C4C[C@@H](O)CC[C@]4(C)[C@H]3CC[C@]12C | > 10000 nM | > 10000 nM | 67% | 31 µL/min/mg | 23 µL/min/mg | – | 0.38 h | 1.2 L/kg | – | 41.7 mL/min/kg | 6% | –
C[C@H](CCC1(O)CC1)[C@H]1CC[C@H]2[C@@H]3CC=C4C[C@@](C)(O)CC[C@]4(C)[C@H]3CC[C@]12C | 410 nM | 80 nM | 180% | 23 µL/min/mg | 6 µL/min/mg | 300% | – | – | – | – | – | –
C[C@H](CC[C@@H](C)O)[C@H]1CC[C@H]2[C@@H]3CC=C4C[C@@](C)(O)CC[C@]4(C)[C@H]3CC[C@]12C | > 10000 nM | > 10000 nM | – | 67 µL/min/mg | 11 µL/min/mg | – | – | – | – | – | – | –
CC(C)[C@H](O)CC[C@@H](C)[C@H]1CC[C@H]2[C@@H]3CC=C4C[C@@H](O)CC[C@]4(C)[C@H]3CC[C@]12C | 55 nM | 37 nM | 140% | 93 µL/min/mg | 28 µL/min/mg | 220% | – | – | – | – | – | –
C[C@H](CC[C@H](O)C1CC1)[C@H]1CC[C@H]2[C@@H]3CC=C4C[C@@](C)(O)CC[C@]4(C)[C@H]3CC[C@]12C | 170 nM | 320 nM | 150% | 28 µL/min/mg | < 10 µL/min/mg | 230% | – | – | – | – | – | –
CC(C)[C@H](O)CC[C@@H](C)[C@H]1CC[C@H]2[C@@H]3CC=C4C[C@@](C)(O)CC[C@]4(C)[C@H]3CC[C@]12C | 190 nM | 120 nM | 230% | 11 µL/min/mg | < 10 µL/min/mg | 200% | 2.2 h | 3.1 L/kg | 0.8 | 38.3 mL/min/kg | 25% | –
CC(O)CC[C@@H](C)[C@H]1CC[C@H]2[C@@H]3CC=C4C[C@@H](O)CC[C@]4(C)[C@H]3CC[C@]12C (stereo partly drawn) | 140 nM | 320 nM | 180% | 17 µL/min/mg | 7 µL/min/mg | 150% | – | – | – | – | – | –
C[C@H](CCC1(O)CC1)[C@H]1CC[C@H]2[C@@H]3CC=C4C[C@@H](O)CC[C@]4(C)[C@H]3CC[C@]12C | 310 nM | 900 nM | 280% | 35 µL/min/mg | 10 µL/min/mg | 280% | – | – | – | – | – | –
C[C@H](CC[C@@H](O)C1CCC1)[C@H]1CC[C@H]2[C@@H]3CC=C4C[C@@](C)(O)CC[C@]4(C)[C@H]3CC[C@]12C | 270 nM | 270 nM | 410% | 25 µL/min/mg | < 10 µL/min/mg | 250% | 0.84 h | 2.9 L/kg | – | 88.3 mL/min/kg | 18% | –
CC(C)(O)CCC[C@H]1CC[C@H]2[C@@H]3CC=C4C[C@@](C)(O)CC[C@]4(C)[C@H]3CC[C@]12C | 160 nM | 550 nM | 120% | – | – | 120% | – | – | – | – | – | –
C[C@H](CC(C)(C)O)[C@H]1CC[C@H]2[C@@H]3CC=C4C[C@@H](O)CC[C@]4(C)[C@H]3CC[C@]12C | > 10000 nM | > 10000 nM | – | 63 µL/min/mg | 18 µL/min/mg | – | – | – | – | – | – | –
C[C@@H]([C@H]1CC[C@H]2[C@@H]3CC=C4C[C@@H](O)CC[C@]4(C)[C@H]3CC[C@]12C)C(C)(C)O | > 10000 nM | > 10000 nM | – | 48 µL/min/mg | 6 µL/min/mg | – | – | – | – | – | – | –
C[C@H](CC[C@@H](O)C(F)(F)F)[C@H]1CC[C@H]2[C@@H]3CC=C4C[C@@](C)(O)CC[C@]4(C)[C@H]3CC[C@]12C | 310 nM | 30 nM | 230% | 9 µL/min/mg | 3 µL/min/mg | 150% | 1.9 h | 2.8 L/kg | – | 31.7 mL/min/kg | 70% | 1
C[C@@H](CCC(C)(C)O)[C@H]1CC[C@H]2[C@@H]3CC=C4C[C@@](C)(O)CC[C@]4(C)[C@H]3CC[C@]12C | > 10000 nM | > 10000 nM | – | – | – | – | – | – | – | – | – | –
C[C@H](CC[C@H](O)C(F)(F)F)[C@H]1CC[C@H]2[C@@H]3CC=C4C[C@@](C)(O)CC[C@]4(C)[C@H]3CC[C@]12C | 110 nM | 220 nM | 170% | 12 µL/min/mg | 4 µL/min/mg | 260% | – | – | – | – | – | –
CC[C@H](O)CC[C@@H](C)[C@H]1CC[C@H]2[C@@H]3CC=C4C[C@@](C)(O)CC[C@]4(C)[C@H]3CC[C@]12C | 84 nM | 100 nM | 160% | 10 µL/min/mg | 15 µL/min/mg | 250% | – | – | – | – | – | –
